For assay [1], the system named is MDA-MB-231. Briefly: Cytotoxicity against human MDA-MB-231 cells after 48 hrs by sulforhodamine B assay. The class given is functional. As to conditions: MDA-MB-231, 48 h; for CC50: read-out: LC50 (the source's name). An outline of the steps:
(§1)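 Cells seeded at 5×10^3 per well in RPMI and allowed to attach for 18 h in drug-free medium. Samples were added in 3:7 DMSO/H2O, with highest concentration 100 µM, and exposed for 48 h. Cells were fixed with cold TCA at 4 °C for 60 min, stained with 0.4% SRB and solubilized in Tris. OD was read at 490 nm. GI50, TGI and LC50 came from automated analysis following the NCI protocol.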

The next assay concerns A549. Briefly: Cytotoxicity against human A549 cells after 48 hrs by sulforhodamine B assay. The conditions noted are these: A549, 48 h; for CC50: read-out: LC50 (the source's name). The assay is classed as functional. An outline of the steps:
as §1

Another assay concerns HT-29. Briefly: Cytotoxicity against human HT-29 cells after 48 hrs by sulforhodamine B assay. The class given is functional. The conditions noted are these: HT-29, 48 h. The method, boiled down:
as §1

Another assay deals with HeLa. Briefly: Inhibition of mitosis in human HeLa cells assessed as G2 checkpoint inhibition by ELISA. The class given is functional, cell-based. The method, boiled down:
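ELISA immunoassay in HeLa cells. Paclitaxel and vinblastine (each 1 µg/mL) were control inhibitors. Five fixed concentrations were tested (10, 2, 0.4, 0.08, 0.016 µg/mL). Inhibition and survival are given as % of controls.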

The test system of assay [2] is MDA-MB-231. Briefly: Inhibition of histone deacetylase expressed in human MDA-MB-231 cells. The assay is classed as cell-based. The method, boiled down:
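Cell extracts from MDA-MB-231 breast carcinoma served as enzyme source. Trichostatin A at 250 nM was the reference inhibitor. Test concentrations were 10, 2, 0.4, 0.08 and 0.016 µg/mL. Data are % inhibition relative to controls.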

The target in assay [3] is Epidermal growth factor receptor (Homo sapiens) (UniProt P00533). Briefly: Inhibition of EGFR expressed in human HeLa cells at 10 ug/mL by AP1-luciferase reporter gene assay relative to control. The assay is classed as cell-based. An outline of the steps: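 AP1-luc stably transfected HeLa cells were grown in DMEM/10% FBS at 20,000 cells/well and set for 24 h. They were treated with 1% DMSO vehicle or compound (10, 2, 0.4, 0.08, 0.016 µg/mL) before stimulation with EGF at 25 ng/mL. Control inhibitor was AG-1478 at 20 µM. Survival was checked by calcein-AM (0.1 µM, 30 min, 37 °C), then luciferase read by luminescence. Values are % of control.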
Epidermal growth factor receptor (Homo sapiens), sequence (P00533 whole entry): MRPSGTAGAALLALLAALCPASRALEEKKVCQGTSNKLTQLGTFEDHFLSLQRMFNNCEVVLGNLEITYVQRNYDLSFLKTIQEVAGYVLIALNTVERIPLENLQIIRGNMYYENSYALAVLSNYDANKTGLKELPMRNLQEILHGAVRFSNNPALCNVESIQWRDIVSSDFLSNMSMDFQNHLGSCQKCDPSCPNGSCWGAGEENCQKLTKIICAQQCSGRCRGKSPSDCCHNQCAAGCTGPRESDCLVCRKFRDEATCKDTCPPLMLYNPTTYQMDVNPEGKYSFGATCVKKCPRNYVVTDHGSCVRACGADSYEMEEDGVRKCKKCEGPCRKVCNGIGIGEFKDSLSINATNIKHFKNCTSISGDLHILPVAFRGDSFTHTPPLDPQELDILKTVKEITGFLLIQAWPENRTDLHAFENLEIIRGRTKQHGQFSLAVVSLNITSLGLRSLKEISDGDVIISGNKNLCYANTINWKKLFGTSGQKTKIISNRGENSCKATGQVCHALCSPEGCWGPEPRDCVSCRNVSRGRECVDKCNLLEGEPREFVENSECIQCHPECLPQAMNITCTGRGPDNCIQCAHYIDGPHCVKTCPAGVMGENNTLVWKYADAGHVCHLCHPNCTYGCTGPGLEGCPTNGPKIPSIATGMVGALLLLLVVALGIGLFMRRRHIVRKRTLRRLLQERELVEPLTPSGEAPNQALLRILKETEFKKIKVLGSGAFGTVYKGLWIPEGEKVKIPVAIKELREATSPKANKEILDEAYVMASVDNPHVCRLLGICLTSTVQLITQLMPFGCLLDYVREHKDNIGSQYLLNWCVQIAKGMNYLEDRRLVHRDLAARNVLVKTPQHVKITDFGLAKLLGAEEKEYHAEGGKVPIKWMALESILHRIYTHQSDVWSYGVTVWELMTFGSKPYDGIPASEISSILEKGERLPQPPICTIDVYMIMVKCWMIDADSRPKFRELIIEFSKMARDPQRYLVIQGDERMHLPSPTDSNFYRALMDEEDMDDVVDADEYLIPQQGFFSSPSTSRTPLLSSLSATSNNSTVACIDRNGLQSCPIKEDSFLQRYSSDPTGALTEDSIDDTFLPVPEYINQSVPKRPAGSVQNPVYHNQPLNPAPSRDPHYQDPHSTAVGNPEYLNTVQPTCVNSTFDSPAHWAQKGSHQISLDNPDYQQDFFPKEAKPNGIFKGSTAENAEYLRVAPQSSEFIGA

The target of assay [4] is T1, Catenin beta-1 (Homo sapiens) (UniProt P35222).
T1 sequence (whole entry): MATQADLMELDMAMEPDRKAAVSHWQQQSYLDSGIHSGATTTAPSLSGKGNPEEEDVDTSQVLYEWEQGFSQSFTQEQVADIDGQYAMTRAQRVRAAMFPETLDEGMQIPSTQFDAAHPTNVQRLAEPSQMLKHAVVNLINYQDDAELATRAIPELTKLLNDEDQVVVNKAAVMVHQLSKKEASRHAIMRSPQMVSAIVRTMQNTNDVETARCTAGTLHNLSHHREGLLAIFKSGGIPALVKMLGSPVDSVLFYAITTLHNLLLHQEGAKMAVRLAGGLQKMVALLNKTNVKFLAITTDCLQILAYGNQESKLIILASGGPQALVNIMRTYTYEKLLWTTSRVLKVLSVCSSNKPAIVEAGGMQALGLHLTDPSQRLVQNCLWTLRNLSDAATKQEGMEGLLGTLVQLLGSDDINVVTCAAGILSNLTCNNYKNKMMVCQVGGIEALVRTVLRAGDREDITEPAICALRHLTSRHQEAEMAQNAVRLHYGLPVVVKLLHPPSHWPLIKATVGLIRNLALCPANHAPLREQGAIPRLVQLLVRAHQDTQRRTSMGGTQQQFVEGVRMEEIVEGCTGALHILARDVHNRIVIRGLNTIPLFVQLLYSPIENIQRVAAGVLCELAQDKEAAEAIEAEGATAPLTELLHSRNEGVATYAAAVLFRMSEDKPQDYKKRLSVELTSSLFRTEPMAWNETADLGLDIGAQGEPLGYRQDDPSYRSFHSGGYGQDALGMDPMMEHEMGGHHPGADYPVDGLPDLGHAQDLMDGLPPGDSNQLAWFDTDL
The experiment in a line: Inhibition of beta-catenin expressed in human SW480 cells by luciferase reporter gene assay.

For assay [5], the target named is Hypoxia-inducible factor 1-alpha (Homo sapiens) (UniProt Q16665). The experiment in a line: Inhibition of HIF1alpha expressed in human HeLa cells at 10 ug/mL by HIF1-luciferase reporter gene assay relative to control. The assay is classed as cell-based. An outline of the steps:
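HIF1-luc stably transfected HeLa cells were plated at 20,000 cells/well and set for 24 h. They were pretreated 30 min with 1% DMSO vehicle or compound (10, 2, 0.4, 0.08, 0.016 µg/mL), then given 50 µM deferoxamine as hypoxia mimetic for 24 h. Survival was measured by calcein-AM fluorescence (0.1 µM, 30 min, 37 °C), followed by luciferase luminescence. Reported as % of control.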

The source made the active and inactive calls. No cut-off for these calls is given here. A value given as a limit tells only on which side of the number the result lay.

The source of these data is ChEMBL document CHEMBL1152234, “Synthesis and antitumoral evaluation of indole alkaloid analogues containing an hexahydropyrrolo[1',2',3':1,9a,9]imidazo[1,2-a]indole skeleton” (2008).

Hypoxia-inducible factor 1-alpha (Homo sapiens), sequence (Q16665 whole entry, looked up): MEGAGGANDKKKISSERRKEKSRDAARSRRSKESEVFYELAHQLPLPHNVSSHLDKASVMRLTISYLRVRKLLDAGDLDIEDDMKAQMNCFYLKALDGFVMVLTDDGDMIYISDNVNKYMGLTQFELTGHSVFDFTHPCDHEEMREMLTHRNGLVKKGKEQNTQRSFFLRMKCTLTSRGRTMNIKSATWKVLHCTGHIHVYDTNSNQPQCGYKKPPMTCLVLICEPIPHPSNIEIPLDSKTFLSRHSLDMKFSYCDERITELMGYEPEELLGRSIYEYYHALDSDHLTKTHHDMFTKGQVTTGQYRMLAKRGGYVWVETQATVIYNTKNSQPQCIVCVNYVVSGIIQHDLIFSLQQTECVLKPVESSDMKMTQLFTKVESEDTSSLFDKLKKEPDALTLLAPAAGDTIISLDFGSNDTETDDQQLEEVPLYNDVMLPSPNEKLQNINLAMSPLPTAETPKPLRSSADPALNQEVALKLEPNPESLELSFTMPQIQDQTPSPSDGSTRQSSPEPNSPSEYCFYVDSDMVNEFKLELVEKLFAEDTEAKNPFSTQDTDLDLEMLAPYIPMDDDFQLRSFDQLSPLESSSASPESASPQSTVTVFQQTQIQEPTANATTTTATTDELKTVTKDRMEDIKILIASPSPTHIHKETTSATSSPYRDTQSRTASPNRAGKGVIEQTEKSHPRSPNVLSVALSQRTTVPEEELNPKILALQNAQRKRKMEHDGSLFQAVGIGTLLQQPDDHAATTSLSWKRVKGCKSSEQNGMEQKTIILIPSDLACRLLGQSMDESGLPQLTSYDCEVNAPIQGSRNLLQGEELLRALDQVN

Regarding `C=CC[C@@]12C[C@@H](C(=O)OC)N3[C@@H]1N(C(=N)C31CCCCC1)c1ccccc12`, the GI50 is 23.5 µM with MDA-MB-231 [1], 23.3 µM in the assay with A549 and 22.4 µM with HT-29. The concentration for total growth inhibition (TGI) in the assay with MDA-MB-231 [1] stood at 24.6 µM; in the assay on A549, 24.1 µM; in the assay with HT-29, 23.5 µM. Also, the values for the CC50 with MDA-MB-231 [1] and with A549 were 25.7 µM and 25.2 µM, respectively. In the assay with HT-29, this compound registered an LC50 (concentration killing 50% of cells) of 25.2 µM. The result (in the assay with HeLa; in the assay on MDA-MB-231 [2]; in assay [4]) was inactive. The inhibition in assay [3] was 52%.

With `COC(=O)[C@@H]1C[C@@]2(CC=C(C)C)c3ccccc3N3C(=N)[C@H](Cc4ccccc4)N1[C@H]32`, the GI50 in the assay with MDA-MB-231 [1] was greater than 100 µM; with A549, 22.1 µM; in the assay with HT-29, 20.2 µM. Also, the TGI is greater than 100 µM in the assay on MDA-MB-231 [1], 24.1 µM with A549 and 24.1 µM in the assay on HT-29. The results for the CC50 in the assay with MDA-MB-231 [1] and with A549 were greater than 100 µM and 24.1 µM, respectively. Besides, the LC50 (concentration killing 50% of cells) in the assay with HT-29 worked out at 24.1 µM. Moreover, the outcome (in the assay on HeLa; in the assay with MDA-MB-231 [2]; in assay [4]) was inactive. In addition, the values for the inhibition in assay [3] and in assay [5] were 20% and 78%, respectively.

For the compound `COC(=O)[C@@H]1C[C@@]2(CC=C(C)C)c3ccccc3N3C(=N)[C@H](C(C)(C)C)N1[C@H]32`, the figures for the GI50 in the assay on MDA-MB-231 [1], in the assay with A549 and in the assay on HT-29 were 15.2 µM, greater than 100 µM and greater than 100 µM, respectively. Further, the TGI is 26.2 µM with MDA-MB-231 [1], greater than 100 µM with A549 and greater than 100 µM with HT-29. The CC50 is 26.2 µM in the assay with MDA-MB-231 [1] and greater than 100 µM with A549. This compound also showed an LC50 (concentration killing 50% of cells) with HT-29 greater than 100 µM. Besides, the outcome (in the assay with HeLa; in the assay with MDA-MB-231 [2]; in assay [4]) was inactive. Further, the figures for the inhibition in assay [3] and in assay [5] were 0% and 83%, respectively.

Turning to `COC(=O)[C@@H]1C[C@@]2(Br)c3cc(Br)ccc3N3C(=N)C4(CCCCC4)N1[C@H]32`, the GI50 was determined as 6.21 µM in the assay on MDA-MB-231 [1], 7.24 µM in the assay with A549 and 7.45 µM in the assay on HT-29. In addition, the TGI amounted to 8.49 µM in the assay with MDA-MB-231 [1], 10.8 µM in the assay on A549 and 9.31 µM with HT-29. Besides, the CC50 in the assay with MDA-MB-231 [1] is greater than 100 µM; with A549, 16.1 µM. In the assay on HT-29, this compound registered an LC50 (concentration killing 50% of cells) of 14.1 µM. For the same compound, the result (in the assay with HeLa; in the assay with MDA-MB-231 [2]; in assay [4]) was inactive. In assay [3], this compound gave an inhibition of 83%.

For the compound `COC(=O)[C@@H]1C[C@H]2c3ccccc3N3C(=N)C(C)(C)N1[C@@H]23`, the result (with HeLa; in the assay on MDA-MB-231 [2]; in assay [4]) was inactive.

For `COC(=O)[C@@H]1C[C@@]2(Br)c3ccccc3N3C(=N)[C@H](C(C)(C)C)N1[C@H]32`, the GI50 in the assay with MDA-MB-231 [1] is 17.6 µM; in the assay on A549 it was greater than 100 µM; in the assay on HT-29, greater than 100 µM. Besides, the TGI with MDA-MB-231 [1] was 25.5 µM; in the assay with A549 it was greater than 100 µM; in the assay with HT-29, greater than 100 µM. Further, the CC50 in the assay on MDA-MB-231 [1] is 25.5 µM; in the assay with A549, greater than 100 µM. The LC50 (concentration killing 50% of cells) in the assay with HT-29 is greater than 100 µM. Besides, the result (with HeLa; in the assay on MDA-MB-231 [2]; in assay [4]) was inactive. Moreover, the inhibition in assay [3] stood at 0%; in assay [5], 70%.

For `COC(=O)[C@@H]1C[C@@]2(Br)c3cc(Br)ccc3N3C(=N)C(C)(C)N1[C@H]32`, the GI50 in the assay with MDA-MB-231 [1], in the assay with A549 and in the assay with HT-29 was greater than 100 µM each time. Further, the TGI with MDA-MB-231 [1], in the assay on A549 and in the assay with HT-29 was greater than 100 µM in each case. Also, the CC50 with MDA-MB-231 [1] and in the assay on A549 was greater than 100 µM in each case. The LC50 (concentration killing 50% of cells) in the assay on HT-29 is greater than 100 µM. For the same compound, the outcome (in the assay on HeLa; in the assay with MDA-MB-231 [2]; in assay [4]) was inactive. Moreover, the values for the inhibition in assay [3] and in assay [5] were 45% and 55%, respectively.

With `COC(=O)[C@@H]1C[C@]2(CC=C(C)C)c3ccccc3N3C(=N)[C@@H](Cc4ccccc4)N1[C@@H]32`, the GI50 was 9.39 µM in the assay on MDA-MB-231 [1], 12 µM in the assay with A549 and greater than 100 µM in the assay on HT-29. For the same compound, the TGI was 24.1 µM with MDA-MB-231 [1], 24.1 µM in the assay on A549 and greater than 100 µM in the assay with HT-29. Besides, the CC50 with MDA-MB-231 [1] and in the assay with A549 was 24.1 µM each time. The LC50 (concentration killing 50% of cells) in the assay on HT-29 was greater than 100 µM. The result (in the assay on HeLa; in the assay on MDA-MB-231 [2]; in assay [4]) was inactive. Besides, the inhibition in assay [3] was found to be 0%; in assay [5], 61%.

`COC(=O)[C@@H]1C[C@@]2(CC=C(C)C)c3ccccc3N3C(=N)[C@H](c4ccccc4)N1[C@H]32`: the GI50 in the assay with MDA-MB-231 [1], in the assay with A549 and in the assay with HT-29 was greater than 100 µM each time. Also, the TGI in the assay with MDA-MB-231 [1], with A549 and in the assay with HT-29 was greater than 100 µM in each case. Also, the CC50 in the assay on MDA-MB-231 [1] and in the assay with A549 was greater than 100 µM throughout. This compound also yielded an LC50 (concentration killing 50% of cells) in the assay with HT-29 greater than 100 µM. Besides, the result (with HeLa; with MDA-MB-231 [2]; in assay [4]) was inactive. Moreover, the inhibition in assay [3] turned out to be 13%; in assay [5], 78%.

In the case of `COC(=O)[C@@H]1C[C@@]2(Br)c3cc(Br)ccc3N3C(=N)[C@H](C(C)(C)C)N1[C@H]32`, the GI50 in the assay with MDA-MB-231 [1], with A549 and in the assay on HT-29 was greater than 100 µM throughout. Further, the TGI in the assay with MDA-MB-231 [1], with A549 and with HT-29 was greater than 100 µM throughout. The CC50 in the assay with MDA-MB-231 [1] and in the assay with A549 was greater than 100 µM each time. In addition, in the assay with HT-29, the LC50 (concentration killing 50% of cells) is greater than 100 µM. Moreover, the result (with HeLa; with MDA-MB-231 [2]; in assay [4]) was inactive. Also, the inhibition turned out to be 0% in assay [3] and 73% in assay [5].

For the compound `COC(=O)[C@@H]1C[C@H]2c3ccccc3N3C(=N)C4(CCCCC4)N1[C@@H]23`, in the assay on A549, the GI50 worked out at 9.23 µM, total growth inhibition (TGI) required 9.23 µM and the CC50 was found to be 9.23 µM. In the assay on HT-29, growth was halved (GI50) at 9.23 µM, the LC50 (concentration killing 50% of cells) was 9.23 µM and the TGI is 9.23 µM. In addition, the result with HeLa was inactive. Moreover, the result in the assay with MDA-MB-231 [2] was inactive. The result in assay [4] was inactive.
